Measured values from BindingDB's records for doi:10.1021/acs.jmedchem.8b00139 (University Park Nottingham, 2018).

Target: P2Y purinoceptor 2 (Homo sapiens, UniProt P41231)
Test: Displacement of (E)-2-((5-(7-Chloro-2-((3-((2-(6-(3-(5,5-difluoro-7,9-dimethyl-5H-5-lambda4,6-lambda4-dipyrrolo[1,2-c:2,1-f ][1,3,2]diazaborinin-3-yl)-propanamido)hexanamido)ethyl)amino)-3-oxopropyl)amino)-4Hbenzo[5,6]cyclohepta[1,2-d]thiazol-4-yl)-2-oxo-4-thioxo-3,4-dihydropyrimidin-1(2H)-yl)methyl)-N-(1H-tetrazol-5-yl)thiazole-4-carboxamide from human N-terminal NLuc-tagged P2Y2R expressed in human 1321N1 cells incubated for 1 hr by furimazine-based NanoBRET assay
How it was run: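 Competition binding in 1321N1 cells expressing N-terminal NanoLuc-hP2Y2R. The fluorescent tracer was used at 1 µM (or the bodipy A tracer at 100 nM) against increasing concentrations of unlabeled ligand. After furimazine addition the BRET signal was read and pKi estimated; mean ± SEM of separate experiments.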

P2Y purinoceptor 2, sequence (P41231 whole entry): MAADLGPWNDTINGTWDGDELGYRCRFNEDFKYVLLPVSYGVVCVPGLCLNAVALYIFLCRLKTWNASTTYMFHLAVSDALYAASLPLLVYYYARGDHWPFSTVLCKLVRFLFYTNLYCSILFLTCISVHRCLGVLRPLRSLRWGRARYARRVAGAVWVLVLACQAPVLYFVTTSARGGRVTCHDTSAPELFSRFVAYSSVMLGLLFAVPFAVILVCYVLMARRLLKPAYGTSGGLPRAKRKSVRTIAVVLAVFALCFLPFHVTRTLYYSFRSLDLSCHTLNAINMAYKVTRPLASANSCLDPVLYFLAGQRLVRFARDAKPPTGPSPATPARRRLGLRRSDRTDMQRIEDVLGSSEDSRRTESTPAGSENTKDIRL

Ki [nM] | SMILES
5250 | CCOCCNc1nc2c(s1)C=Cc1cc(Cl)ccc1[C@@H]2c1cn(C)c(=O)[nH]c1=S
275 | CCOCCNc1nc2c(s1)C=Cc1cc(Cl)ccc1[C@H]2c1cn(C)c(=O)[nH]c1=S
